# Assay results reported in ChEMBL document CHEMBL1629696, “Identification of a novel transposon (Tn6072) and a truncated staphylococcal cassette chromosome mec element in methicillin-resistant Staphylococcus aureus ST239” (2010).
# Assays:
# Type in all cases: functional
# Staphylococcus aureus [1] = assay: Antimicrobial activity against methicillin-resistant Staphylococcus aureus 16684 by broth dilution method
# How it was run: (§1)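 Oxacillin MIC by broth dilution per CLSI guidelines, on clinical MRSA isolates collected March 2004–June 2005 at a county hospital in Braşov, Romania. Bacterial suspensions were incubated 24 h at 37°C and growth was read as OD600. S. aureus MRSA252 and MSSA476 served as positive and negative controls.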
# Staphylococcus aureus [2] = assay: Antimicrobial activity against methicillin-resistant Staphylococcus aureus 16672 by broth dilution method; how it was run: as §1
# Staphylococcus aureus [3] = assay: Antimicrobial activity against methicillin-resistant Staphylococcus aureus 16645 by broth dilution method; how it was run: as §1
# Staphylococcus aureus [4] = assay: Antimicrobial activity against methicillin-resistant Staphylococcus aureus 16646 by broth dilution method; how it was run: as §1
# Staphylococcus aureus [5] = assay: Antimicrobial activity against methicillin-resistant Staphylococcus aureus 16651 by broth dilution method; how it was run: as §1
# Staphylococcus aureus [6] = assay: Antimicrobial activity against methicillin-resistant Staphylococcus aureus 16652 by broth dilution method; how it was run: as §1
# Staphylococcus aureus [7] = assay: Antimicrobial activity against methicillin-resistant Staphylococcus aureus 16653 by broth dilution method; how it was run: as §1
# Staphylococcus aureus [8] = assay: Antimicrobial activity against methicillin-resistant Staphylococcus aureus 16656 by broth dilution method; how it was run: as §1
# Staphylococcus aureus [9] = assay: Antimicrobial activity against methicillin-resistant Staphylococcus aureus 16658 by broth dilution method; how it was run: as §1
# Staphylococcus aureus [10] = assay: Antimicrobial activity against methicillin-resistant Staphylococcus aureus 16666 by broth dilution method; how it was run: as §1
# Staphylococcus aureus [11] = assay: Antimicrobial activity against methicillin-resistant Staphylococcus aureus 16670 by broth dilution method; how it was run: as §1
# Staphylococcus aureus [12] = assay: Antimicrobial activity against methicillin-resistant Staphylococcus aureus 16671 by broth dilution method; how it was run: as §1
# Staphylococcus aureus [13] = assay: Antimicrobial activity against methicillin-resistant Staphylococcus aureus 16676 by broth dilution method; how it was run: as §1
# Staphylococcus aureus [14] = assay: Antimicrobial activity against methicillin-resistant Staphylococcus aureus 16677 by broth dilution method; how it was run: as §1
# Staphylococcus aureus [15] = assay: Antimicrobial activity against methicillin-resistant Staphylococcus aureus 16680 by broth dilution method; how it was run: as §1
# Staphylococcus aureus [16] = assay: Antimicrobial activity against methicillin-resistant Staphylococcus aureus 16686 by broth dilution method; how it was run: as §1
# Staphylococcus aureus [17] = assay: Antimicrobial activity against methicillin-resistant Staphylococcus aureus 16687 by broth dilution method; how it was run: as §1
# Staphylococcus aureus [18] = assay: Antimicrobial activity against methicillin-resistant Staphylococcus aureus 16698 by broth dilution method; how it was run: as §1
# Staphylococcus aureus [19] = assay: Antimicrobial activity against methicillin-resistant Staphylococcus aureus 16699 by broth dilution method; how it was run: as §1
# Staphylococcus aureus [20] = assay: Antimicrobial activity against methicillin-resistant Staphylococcus aureus 16700 by broth dilution method; how it was run: as §1
# Staphylococcus aureus [21] = assay: Antimicrobial activity against methicillin-resistant Staphylococcus aureus 16702 by broth dilution method; how it was run: as §1
# Staphylococcus aureus [22] = assay: Antimicrobial activity against methicillin-resistant Staphylococcus aureus 16704 by broth dilution method; how it was run: as §1
# Staphylococcus aureus [23] = assay: Antimicrobial activity against methicillin-resistant Staphylococcus aureus 16674 by broth dilution method; how it was run: as §1
# Staphylococcus aureus [24] = assay: Antimicrobial activity against methicillin-resistant Staphylococcus aureus 16678 by broth dilution method; how it was run: as §1
# Staphylococcus aureus [25] = assay: Antimicrobial activity against methicillin-resistant Staphylococcus aureus 16679 by broth dilution method; how it was run: as §1
# Staphylococcus aureus [26] = assay: Antimicrobial activity against methicillin-resistant Staphylococcus aureus 16683 by broth dilution method; how it was run: as §1
# Staphylococcus aureus [27] = assay: Antimicrobial activity against methicillin-resistant Staphylococcus aureus 16688 by broth dilution method; how it was run: as §1
# Staphylococcus aureus [28] = assay: Antimicrobial activity against methicillin-resistant Staphylococcus aureus 16689 by broth dilution method; how it was run: as §1
# Staphylococcus aureus [29] = assay: Antimicrobial activity against methicillin-resistant Staphylococcus aureus 16691 by broth dilution method; how it was run: as §1
# Staphylococcus aureus [30] = assay: Antimicrobial activity against methicillin-resistant Staphylococcus aureus 16692 by broth dilution method; how it was run: as §1
# Staphylococcus aureus [31] = assay: Antimicrobial activity against methicillin-resistant Staphylococcus aureus 16695 by broth dilution method; how it was run: as §1
# Staphylococcus aureus [32] = assay: Antimicrobial activity against methicillin-resistant Staphylococcus aureus 16696 by broth dilution method; how it was run: as §1
# Staphylococcus aureus [33] = assay: Antimicrobial activity against methicillin-resistant Staphylococcus aureus 16703 by broth dilution method; how it was run: as §1
# Staphylococcus aureus [34] = assay: Antimicrobial activity against methicillin-resistant Staphylococcus aureus 16708 by broth dilution method; how it was run: as §1
# Staphylococcus aureus [35] = assay: Antimicrobial activity against methicillin-resistant Staphylococcus aureus HDG2 by broth dilution method
# Staphylococcus aureus [36] = assay: Antimicrobial activity against methicillin-resistant Staphylococcus aureus 85/2082 by broth dilution method
compound,measurement,setting,value
Cc1onc(-c2ccccc2)c1C(=O)N[C@@H]1C(=O)N2[C@@H]1SC(C)(C)[C@@H]2C(=O)O [OXACILLIN],MIC,Staphylococcus aureus [1],256 µg/mL
same,MIC,Staphylococcus aureus [2],8 µg/mL
same,MIC,Staphylococcus aureus [3],> 512 µg/mL
same,MIC,Staphylococcus aureus [4],512 µg/mL
same,MIC,Staphylococcus aureus [5],512 µg/mL
same,MIC,Staphylococcus aureus [6],512 µg/mL
same,MIC,Staphylococcus aureus [7],512 µg/mL
same,MIC,Staphylococcus aureus [8],512 µg/mL
same,MIC,Staphylococcus aureus [9],256 µg/mL
same,MIC,Staphylococcus aureus [10],256 µg/mL
same,MIC,Staphylococcus aureus [11],512 µg/mL
same,MIC,Staphylococcus aureus [12],512 µg/mL
same,MIC,Staphylococcus aureus [13],512 µg/mL
same,MIC,Staphylococcus aureus [14],256 µg/mL
same,MIC,Staphylococcus aureus [15],512 µg/mL
same,MIC,Staphylococcus aureus [16],512 µg/mL
same,MIC,Staphylococcus aureus [17],512 µg/mL
same,MIC,Staphylococcus aureus [18],512 µg/mL
same,MIC,Staphylococcus aureus [19],256 µg/mL
same,MIC,Staphylococcus aureus [20],512 µg/mL
same,MIC,Staphylococcus aureus [21],512 µg/mL
same,MIC,Staphylococcus aureus [22],512 µg/mL
same,MIC,Staphylococcus aureus [23],256 µg/mL
same,MIC,Staphylococcus aureus [24],256 µg/mL
same,MIC,Staphylococcus aureus [25],512 µg/mL
same,MIC,Staphylococcus aureus [26],256 µg/mL
same,MIC,Staphylococcus aureus [27],512 µg/mL
same,MIC,Staphylococcus aureus [28],512 µg/mL
same,MIC,Staphylococcus aureus [29],256 µg/mL
same,MIC,Staphylococcus aureus [30],256 µg/mL
same,MIC,Staphylococcus aureus [31],512 µg/mL
same,MIC,Staphylococcus aureus [32],512 µg/mL
same,MIC,Staphylococcus aureus [33],256 µg/mL
same,MIC,Staphylococcus aureus [34],256 µg/mL
same,MIC,Staphylococcus aureus [35],64 µg/mL
same,MIC,Staphylococcus aureus [36],16 µg/mL
